From ChEMBL document CHEMBL1156771, “Synthesis and antimalarial evaluation of 1, 3, 5-trisubstituted pyrazolines” (Eur J Med Chem, 2010)
Active and inactive are the calls of the source. The rule behind the calls is not given here.

Legend:
[1] = Cytotoxicity against human HeLa cells after 72 hrs by neutral red uptake assay; format: cell-based
How it was run: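 HeLa cells grown in EMEM with 10% FBS were seeded at 2×10^3 per well and left overnight at 37 °C, 5% CO2. They were exposed to two-fold serial dilutions from DMSO stocks (DMSO ≤0.1%) in duplicate for 72 h. Cells were fixed in glutaraldehyde, stained with 0.2% neutral red and lysed in acid ethanol, then read at 550 nm against DMSO controls. The value reported is MNTD, the highest concentration giving 100% survival.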

[2] = Inhibition of beta-hematin formation by BHIA assay; format: functional
How it was run: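 Compounds (6 to 0.3 mM) were incubated with hematin in the presence of glacial acetic acid at 37 °C for 24 h. Water or ethanol served as controls. The pellet was washed with DMSO to remove unconverted hematin, and the remaining β-hematin was dissolved in 0.1 N NaOH. Absorbance was read at 405 nm to derive BHIA50.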

Plasmodium berghei [3] = assay: Antimalarial activity against Plasmodium berghei ANKA infected in Swiss albino mice (Mus musculus) assessed as suppression of parasitemia at 8 mg/kg/day, perorally for 4 days; format: functional; conditions: route oral
How it was run: (§1)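 Peters' 4-day suppressive test in male Swiss albino mice (18–20 g), five per group. Mice were infected intraperitoneally with about 30% P. berghei-infected donor erythrocytes, then dosed orally 4 h later and on days 0–3. Controls received the suspending solvent. Giemsa-stained tail smears were read on days 4 and 7; % suppression was calculated against controls. Survival was followed for 28 days for MST.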

Plasmodium berghei [4] = assay: Antimalarial activity against Plasmodium berghei ANKA infected in Swiss albino mice (Mus musculus) assessed as mean survival time at 8 mg/kg/day, perorally for 4 days measured after 28 days; format: functional, organism-based; how it was run: as §1
Plasmodium falciparum [5] = assay: Antiplasmodial activity against chloroquine-sensitive Plasmodium falciparum MRC-02 infected in human erythrocyte assessed as inhibition of schizont maturation after 24 hrs; format: functional, organism-based; conditions: MRC-02, 24 h
How it was run: (§2)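 Sorbitol-synchronised ring-stage culture in human B+ erythrocytes, in RPMI-1640 with 25 mM HEPES, 10% AB+ serum and 0.2% bicarbonate under 5% CO2. Parasitaemia was set at 1–1.5%. Cultures were exposed to two-fold serial dilutions for 24 h at 37 °C (ethanol ≤0.5% final), duplicate wells per dose. Schizonts per 100 asexual parasites were counted on Giemsa smears. Inhibition = (1−Nt/Nc)×100.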

[6] = Selectivity ratio of CC50 for human HeLa cells to IC50 for Plasmodium falciparum MRC-02; format: ADME, cell-based; conditions: read-out: Ratio CC50/IC50
How it was run: (§3)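 The IC50 came from sorbitol-synchronized ring-stage cultures at 1–1.5% parasitemia in human B+ erythrocytes in RPMI-1640/HEPES with 10% AB+ serum, given two-fold dilutions (ethanol ≤0.5% final). Cultures ran 24 h at 37 °C in duplicate, and schizonts per 100 asexual parasites were counted on Giemsa smears.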

Plasmodium falciparum [7] = assay: Antiplasmodial activity against chloroquine-resistant Plasmodium falciparum RKL09 infected in human erythrocyte assessed as inhibition of schizont maturation after 24 hrs; format: functional, organism-based; conditions: RKL09, 24 h; how it was run: as §2
[8] = Selectivity ratio, CC50 for human HeLa cells to IC50 for Plasmodium falciparum RKL09; format: ADME, cell-based; conditions: read-out: Ratio CC50/IC50; how it was run: as §3
Plasmodium berghei [9] = assay: Antimalarial activity against Plasmodium berghei ANKA infected in Swiss albino mice (Mus musculus) assessed as suppression of parasitemia at 50 mg/kg/day, perorally for 4 days; format: functional; conditions: route oral; how it was run: as §1
Plasmodium berghei [10] = assay: Antimalarial activity against Plasmodium berghei ANKA infected in Swiss albino mice (Mus musculus) assessed as mean survival time at 50 mg/kg/day, perorally for 4 days measured after 28 days; format: functional; conditions: route oral
How it was run: (§4)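 Peters 4-day suppressive test in male Swiss albino mice (18–20 g), groups of five. Mice inoculated intraperitoneally with P. berghei ANKA-infected erythrocytes from a donor mouse. Oral dosing began 4 h later and was given once daily on days 0–3. Vehicle controls received the suspending solvent. Mean survival time was taken from deaths over a 28-day observation period.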

Plasmodium berghei [11] = assay: Antimalarial activity against Plasmodium berghei ANKA infected in Swiss albino mice (Mus musculus) assessed as suppression of parasitemia at 25 mg/kg/day, perorally for 4 days; format: functional; conditions: route oral; how it was run: as §1
Plasmodium berghei [12] = assay: Antimalarial activity against Plasmodium berghei ANKA infected in Swiss albino mice (Mus musculus) assessed as mean survival time at 25 mg/kg/day, perorally for 4 days measured after 28 days; format: functional; conditions: route oral; how it was run: as §4

SMILES | MNTC at 72 h [1] [nM] | IC50 [2] [µM] | Activity (Plasmodium berghei [3]) [%] | Activity (Plasmodium berghei [4]) | IC50 (Plasmodium falciparum [5]) [µM] | selectivity ratio [6] | IC50 (Plasmodium falciparum [7]) [µM] | selectivity ratio [8] | Activity (Plasmodium berghei [9]) [%] | Activity (Plasmodium berghei [10]) [days] | Activity (Plasmodium berghei [11]) [%] | Activity (Plasmodium berghei [12]) [days]
CCN(CC)CCCC(C)Nc1ccnc2cc(Cl)ccc12.O=P(O)(O)O.O=P(O)(O)O (centres undefined) [CHLOROQUINE PHOSPHATE] | 66200 | 1890 | 100 | Active | – | – | – | – | – | – | – | –
COc1cc(C2CC(c3ccc(O)cc3)=NN2C(=O)c2cccnc2)cc(OC)c1OC (centres undefined) | 828 | 1700 | – | – | 0.0265 | 31.2 | 0.0425 | 19.5 | 43.7 | 11 | 32.78 | 9
Cc1ccc(C2CC(c3ccc(O)cc3)=NN2C(=O)c2cccnc2)cc1 (centres undefined) | 2190 | 1570 | – | – | 0.0555 | 39.4 | 0.0887 | 24.6 | – | – | – | –
O=C(c1cccnc1)N1N=C(c2ccc(O)cc2)CC1c1cccc([N+](=O)[O-])c1 (centres undefined) | 3750 | 2070 | – | – | 0.106 | 35.2 | 0.423 | 8.85 | – | – | – | –
COc1ccc(Br)cc1C1CC(c2ccc(O)cc2)=NN1C(=O)c1cccnc1 (centres undefined) | 2660 | 1890 | – | – | 0.0495 | 53.7 | 0.242 | 11 | – | – | – | –
O=C(c1cccnc1)N1N=C(c2ccc(O)cc2)CC1c1ccccc1 (centres undefined) | 1880 | 1580 | – | – | 0.0304 | 61.7 | 0.131 | 14.4 | – | – | – | –
O=C(c1cccnc1)N1N=C(c2ccc(O)cc2)CC1c1cccc(Br)c1 (centres undefined) | 3060 | 2060 | – | – | 0.026 | 118 | 0.0786 | 39 | – | – | – | –
Cc1ccccc1C1CC(c2ccc(O)cc2)=NN1C(=O)c1cccnc1 (centres undefined) | 1810 | 2430 | – | – | 0.0625 | 29 | 0.102 | 17.8 | – | – | – | –
O=C(c1cccnc1)N1N=C(c2ccc(O)cc2)CC1c1ccccc1Br (centres undefined) | 3810 | 1820 | – | – | 0.0272 | 140 | 0.064 | 59.6 | 47.52 | 10.3 | 34.98 | 9
CCOc1ccc(C2CC(c3ccc(O)cc3)=NN2C(=O)c2cccnc2)cc1OC (centres undefined) | 3560 | 2390 | – | – | – | 47.5 | – | 16.6 | – | – | – | –
O=C(c1cccnc1)N1N=C(c2ccc(O)cc2)CC1c1ccc(Cl)cc1Cl (centres undefined) | 1250 | 1530 | – | – | 0.0375 | 33.3 | 0.068 | 18.4 | 68.93 | 13.2 | 60.55 | 11.6
